Reference: ChEMBL document CHEMBL3352485 (J Med Chem, 2014)
Calls of active or inactive are those of the source. The calls are words filed in the database; no cut-off is given here. Where a SMILES comes first, the peptide text is derived from it. [ ]: non-standard residue; d: D form. Arg(Me) = CNC(=N)NCCC[C@H](N)C(=O)O; d4Pal = N[C@H](Cc1ccncc1)C(=O)O; azaGly = NNC(=O)O

Tests used:
KiSS-1 receptor [1] = target: T1, KiSS-1 receptor (Homo sapiens, UniProt Q969F8); test: Agonist activity at human KISS1R transfected in CHO cells assessed as intracellular calcium flux after 24 hrs by functional FLIPR assay; format: cell-based
How it was run: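 CHO cells stably expressing human KISS1R were seeded at 15 000 cells/mL, cultured 24 h, then loaded with fluo-3 for 1 h at 37 °C in HBSS/HEPES (pH 7.4) with probenecid and FBS. Cells were washed in HBSS with 2.5 mM probenecid. Peptides came from 1 mM DMSO stocks diluted in buffer containing probenecid, 0.2% BSA and 0.1% CHAPS. Fluorescence was recorded on FLIPR for 3 min; peak counts over 0–180 s gave agonist activity.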

KiSS-1 receptor [2] = target: T2, KiSS-1 receptor (Rattus norvegicus, UniProt Q924U1); test: Agonist activity at rat KISS1R transfected in CHO cells assessed as intracellular calcium flux after 24 hrs by functional FLIPR assay; format: cell-based
KiSS-1 receptor [3] = target: T1, KiSS-1 receptor; test: Displacement of radioligand from human KISS1R transfected in CHO cells; format: cell-based
How it was run: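 Binding used membrane fractions prepared from CHO cells expressing recombinant human KISS1R.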

KiSS-1 receptor [4] = target: T2, KiSS-1 receptor; test: Displacement of radioligand from rat KISS1R transfected in CHO cells; format: cell-based
[5] = Stability of the compound in aqueous solution (JP1) assessed as residual ratio at pH 1.2 up to 1 week by HPLC analysis relative to initial level; format: physicochemical
How it was run: (§1)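 Peptides in aqueous solution at pH 1.2 (JP1, containing 10% acetonitrile), 3, 5 or 7 were kept in the dark at 37 °C for up to 2 weeks. Peptide remaining was quantified from HPLC peak area, with detection at 230–280 nm. The residual ratio (stability index) was expressed relative to the time-0 amount, taken as 100%.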

[6] = Stability of the compound in aqueous solution assessed as residual ratio at pH 3 up to 1 week by HPLC analysis relative to initial level; format: physicochemical; how it was run: as §1
[7] = Stability of the compound in aqueous solution assessed as residual ratio at pH 5 up to 1 week by HPLC analysis relative to initial level; format: physicochemical; how it was run: as §1
[8] = Stability of the compound in aqueous solution assessed as residual ratio at pH 7 up to 1 week by HPLC analysis relative to initial level; format: physicochemical; how it was run: as §1
[9] = Stability of the compound in aqueous solution (JP1) assessed as residual ratio at pH 1.2 up to 2 weeks by HPLC analysis relative to initial level; format: physicochemical; how it was run: as §1
[10] = Stability of the compound in aqueous solution assessed as residual ratio at pH 3 up to 2 weeks by HPLC analysis relative to initial level; format: physicochemical; how it was run: as §1
[11] = Stability of the compound in aqueous solution assessed as residual ratio at pH 5 up to 2 weeks by HPLC analysis relative to initial level; format: physicochemical; how it was run: as §1
[12] = Stability of the compound in aqueous solution assessed as residual ratio at pH 7 up to 2 weeks by HPLC analysis relative to initial level; format: physicochemical; how it was run: as §1
Rattus norvegicus [13] = test: Testosterone-suppressive activity in Crl:CD(SD) rat assessed as number of animal with plasma testosterone level below the limit of detection at 0.05 mol/hr, sc through osmotic pumps measured after 6 days by RIA; format: functional
Rattus norvegicus [14] = test: Testosterone-suppressive activity in Crl:CD(SD) rat assessed as number of animal with plasma testosterone level below the limit of detection at 0.03 mol/hr, sc through osmotic pumps measured after 6 days by RIA; format: functional
Rattus norvegicus [15] = test: Testosterone-suppressive activity in Crl:CD(SD) rat assessed as number of animal with plasma testosterone level below the limit of detection […], sc through osmotic pumps measured after 6 days by RIA; format: functional
[16] = AUC (0 to 24 hrs) in Sprague-Dawley rat at 1 mg/kg, iv after 24 hrs by LC-MS/MS analysis; format: ADME, organism-based; set-up: time < 24 hr, dose 1 mg/kg, route intravenous; details: plasma
How it was run: (§2)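 Male Crl:CD(SD) rats (3 per group) got a single intravenous dose of 1 mg/kg. Blood was drawn at 5, 10, 15 and 30 min and at 1, 2, 4, 8 and 24 h. Plasma proteins were removed with 0.2% formic acid/methanol and acetonitrile, and the supernatant was treated with 0.4% formic acid. Peptide was quantified by LC-MS. Noncompartmental parameters were derived per rat, reported as mean ± SD (n = 3).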

[17] = Mean residence time in Sprague-Dawley rat at 1 mg/kg, iv after 24 hrs by LC-MS/MS analysis; format: ADME, organism-based; set-up: dose 1 mg/kg, route intravenous; details: in vivo; how it was run: as §2
[18] = Volume of distribution at steady state in Sprague-Dawley rat at 1 mg/kg, iv after 24 hrs by LC-MS/MS analysis; format: ADME, organism-based; set-up: dose 1 mg/kg, route intravenous; details: in vivo, read-out: Vdss; how it was run: as §2
[19] = Total clearance in Sprague-Dawley rat at 1 mg/kg, iv after 24 hrs by LC-MS/MS analysis; format: ADME, organism-based; set-up: dose 1 mg/kg, route intravenous; details: in vivo; how it was run: as §2
[20] = Cmax in Sprague-Dawley rat at 1 mg/kg, sc after 24 hrs by LC-MS/MS analysis; format: ADME, organism-based; set-up: dose 1 mg/kg, route subcutaneous; details: in vivo
How it was run: (§3)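 Single subcutaneous dose of 1 mg/kg in male Crl:CD(SD) rats, n = 3 per group. Blood was sampled from 5 min to 24 h (5, 10, 15, 30 min; 1, 2, 4, 8, 24 h). Plasma was deproteinized with formic acid/methanol and acetonitrile, and peptide levels were measured by LC-MS. Noncompartmental analysis per animal gave Cmax, Tmax, AUC0-24h, MRT and BA; values are mean ± SD (n = 3).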

[21] = Tmax in Sprague-Dawley rat at 1 mg/kg, sc after 24 hrs by LC-MS/MS analysis; format: ADME, organism-based; set-up: dose 1 mg/kg, route subcutaneous; details: in vivo; how it was run: as §3
[22] = AUC (0 to 24 hrs) in Sprague-Dawley rat at 1 mg/kg, sc after 24 hrs by LC-MS/MS analysis; format: ADME, organism-based; set-up: time < 24 hr, dose 1 mg/kg, route subcutaneous; details: plasma; how it was run: as §3
[23] = Mean residence time in Sprague-Dawley rat at 1 mg/kg, sc after 24 hrs by LC-MS/MS analysis; format: ADME, organism-based; set-up: dose 1 mg/kg, route subcutaneous; details: in vivo; how it was run: as §3
[24] = Bioavailability in Sprague-Dawley rat at 1 mg/kg, sc after 24 hrs by LC-MS/MS analysis; format: ADME, organism-based; details: in vivo; how it was run: as §3
Rattus norvegicus [25] = test: Testosterone-suppressive activity in Crl:CD(SD) rat assessed as plasma testosterone level below the limit of detection at 10 to 100 pmol/hr, sc continuous administration through osmotic pumps measured up to 1 week by RIA; format: functional, organism-based
How it was run: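 Peptide in 50% DMSO was diluted in distilled water to 10, 30 or 100 μM pump solutions, giving 10–100 pmol/h by subcutaneous ALZET osmotic pump in male Crl:CD(SD) rats (n = 5). Vehicle served as control. Plasma testosterone was measured by RIA after 1 or 4 weeks, with values below 0.04 ng/mL set to 0.04. Results are mean ± SD of five rats, tested by one-tailed Shirley–Williams test versus vehicle.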

[26] = C5min in Sprague-Dawley rat at 1 mg/kg, iv after 5 mins by LC-MS/MS analysis; details: in vivo, read-out: Cmin
Rattus norvegicus [27] = test: Testosterone-suppressive activity in Crl:CD(SD) rat assessed as number of animal with plasma testosterone level below the limit of detection at 0.1 nmol/hr, sc through osmotic pumps measured after 6 days by RIA; format: functional
How it was run: (§4)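 Peptide was dissolved in distilled water or 50% DMSO as 0.1–2 mM pump solutions and delivered by ALZET osmotic pumps implanted subcutaneously in the back of 9-week-old male Crl:CD(SD) rats (n = 5) under ether. Controls received distilled-water pumps. After 6 days, rats were decapitated and plasma was recovered with aprotinin/EDTA. Testosterone was measured by RIA, and the number of rats below the detection limit (0.04 ng/mL) was counted.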

Rattus norvegicus [28] = test: Testosterone-suppressive activity in Crl:CD(SD) rat assessed as number of animal with plasma testosterone level below the limit of detection at 2 nmol/hr, sc through osmotic pumps measured after 6 days by RIA; format: functional; how it was run: as §4
Rattus norvegicus [29] = test: Testosterone-suppressive activity in Crl:CD(SD) rat assessed as number of animal with plasma testosterone level below the limit of detection at 0.5 nmol/hr, sc through osmotic pumps measured after 6 days by RIA; format: functional; how it was run: as §4
Rattus norvegicus [30] = test: Testosterone-suppressive activity in Crl:CD(SD) rat assessed as number of animal with plasma testosterone level below the limit of detection at 0.3 nmol/hr, sc through osmotic pumps measured after 6 days by RIA; format: functional; how it was run: as §4

T1 sequence (Q969F8 whole entry): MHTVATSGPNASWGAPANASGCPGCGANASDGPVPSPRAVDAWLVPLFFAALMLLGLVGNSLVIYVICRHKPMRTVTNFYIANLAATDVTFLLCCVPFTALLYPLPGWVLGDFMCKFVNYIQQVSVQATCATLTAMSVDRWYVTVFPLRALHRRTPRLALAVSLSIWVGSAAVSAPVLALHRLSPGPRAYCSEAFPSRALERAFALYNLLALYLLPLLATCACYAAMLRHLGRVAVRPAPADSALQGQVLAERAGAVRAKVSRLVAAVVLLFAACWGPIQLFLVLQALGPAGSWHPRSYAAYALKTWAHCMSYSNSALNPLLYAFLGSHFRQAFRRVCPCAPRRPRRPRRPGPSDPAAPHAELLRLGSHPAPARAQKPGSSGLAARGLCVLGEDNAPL
T2 sequence (Q924U1 whole entry): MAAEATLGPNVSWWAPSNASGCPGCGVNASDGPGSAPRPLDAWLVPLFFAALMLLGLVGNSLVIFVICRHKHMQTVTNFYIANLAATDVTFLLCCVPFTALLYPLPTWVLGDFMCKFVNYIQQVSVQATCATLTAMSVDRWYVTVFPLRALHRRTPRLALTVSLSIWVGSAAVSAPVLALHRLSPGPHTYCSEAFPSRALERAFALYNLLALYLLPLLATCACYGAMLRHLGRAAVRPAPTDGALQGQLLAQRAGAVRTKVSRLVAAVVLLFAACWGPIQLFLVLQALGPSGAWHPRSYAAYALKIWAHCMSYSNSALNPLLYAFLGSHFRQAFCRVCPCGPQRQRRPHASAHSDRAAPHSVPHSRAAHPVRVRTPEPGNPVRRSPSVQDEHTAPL

EC50 (KiSS-1 receptor [1])	EC50 (KiSS-1 receptor [2])	Ki (KiSS-1 receptor [3])	Ki (KiSS-1 receptor [4])	remaining at 168 h [5]	remaining at 168 h [6]	remaining at 168 h [7]	remaining at 168 h [8]	remaining at 336 h [9]	remaining at 336 h [10]	remaining at 336 h [11]	remaining at 336 h [12]	AUC(0-t) at 24 h [16]	MRT [17]	Vd [18]	clearance [19]	Cmax [20]	Tmax [21]	AUC(0-t) at 24 h [22]	Structure (SMILES)	Activity (Rattus norvegicus [14])	also measured
0.94 nM	3.9 nM	0.038 nM	0.087 nM	50.6%	97.5%	98.1%	84.5%	22.3%	95%	96.3%	67.6%	497 ng·h/mL	26.4 min	0.896 L/kg	34.5 mL/min/kg	114 ng/mL	25.2 min	144 ng·h/mL	CNC(=N)NCCC[C@H](NC(=O)[C@H](CC(C)C)NC(=O)NNC(=O)[C@H](Cc1ccccc1)NC(=O)[C@@H](NC(=O)[C@H](CC(N)=O)NC(=O)[C@@H](Cc1c[nH]c2ccccc12)NC(=O)[C@@H](Cc1ccc(O)cc1)NC(C)=O)[C@@H](C)O)C(=O)N[C@@H](Cc1ccccc1)C(N)=O	4%	Activity (Rattus norvegicus [13]): 5%; Activity (Rattus norvegicus [15]): 0 animals; MRT [23]: 52.8 min; bioavailability [24]: 28.9%; inhibition (Rattus norvegicus [25]): Active; concentration at 5 min [26]: 1450 ng/mL
0.8 nM	3.7 nM	–	0.11 nM	–	–	–	–	–	–	–	–	–	–	–	–	–	–	–	CCCC(=O)N[C@H](Cc1ccc(O)cc1)C(=O)N[C@H](Cc1c[nH]c2ccccc12)C(=O)N[C@@H](CC(N)=O)C(=O)N[C@H](C(=O)N[C@@H](Cc1ccccc1)C(=O)NNC(=O)N[C@@H](CC(C)C)C(=O)N[C@@H](CCCNC(=N)NC)C(=O)N[C@@H](Cc1c[nH]c2ccccc12)C(N)=O)[C@@H](C)O	0%	Activity (Rattus norvegicus [27]): 3 rats (n = 5)
2.6 nM	10 nM	0.11 nM	0.14 nM	60.3%	99.4%	94.8%	54.9%	32.8%	100%	91.2%	28%	239 ng·h/mL	22.8 min	1.58 L/kg	69.9 mL/min/kg	145 ng/mL	8.4 min	96 ng·h/mL	CNC(=N)NCCC[C@H](NC(=O)[C@H](CC(C)C)NC(=O)NNC(=O)[C@H](Cc1ccccc1)NC(=O)[C@H](CO)NC(=O)[C@H](CC(N)=O)NC(=O)[C@@H](Cc1ccncc1)NC(=O)[C@H](N)Cc1ccc(O)cc1)C(=O)N[C@@H](Cc1ccccc1)C(N)=O [KISS1-305] (H-[dY][d4Pal]NSF[azaGly]L[Arg(Me)]F-NH2)	–	Activity (Rattus norvegicus [28]): 100%; Activity (Rattus norvegicus [29]): 60%; Activity (Rattus norvegicus [30]): 0%; Activity (Rattus norvegicus [27]): 0 rats (n = 5); MRT [23]: 36.6 min; concentration at 5 min [26]: 969 ng/mL
